The source of these data is ChEMBL document CHEMBL1138426, “Synthesis and DNA-binding ability of C2R-fluoro substituted DC-81 and its dimers” (Bioorg Med Chem Lett, 2007).

Assay [1] has as its system DNA. Nature of the assay: Binding affinity to calf thymus DNA at 1:5 (compound:DNA) molar ratio in pH 7.0, 37 degC after 18 hrs by thermal denaturation study. Format: nucleic-acid assay. The following applies: Bos taurus. The method, boiled down: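 Thermal denaturation of calf thymus DNA at pH 7.00 ± 0.01. The buffer was aqueous sodium phosphate (10 mM sodium phosphate + 1 mM EDTA). DNA was 100 μM and compound 20 μM, a 1:5 molar ratio. The mix was incubated at 37 °C for 0, 18 or 36 h before melting. ΔTm is the shift from the Tm of DNA alone (mean of 10 determinations), ±0.1–0.2 °C.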

In assay [2] the test system is DNA. Description: Binding affinity to calf thymus DNA at 1:5 (compound:DNA) molar ratio in pH 7.0, 37 degC after 36 hrs by thermal denaturation study. The settings on record: Bos taurus.

SMILES strings stand for the structures.

Usually ΔTm stands for the change in melting temperature against a reference sample.

As to `COc1cc2c(cc1OCCCCOc1cc3c(cc1OC)C(=O)N1C[C@H](F)C[C@H]1C=N3)N=C[C@@H]1C[C@@H](F)CN1C2=O`, the values for the ΔTm in the assay with DNA [1] and in the assay on DNA [2] were 12.4 °C and 14 °C, respectively. On to `COc1cc2c(cc1O)N=C[C@@H]1CCCN1C2=O`, for which the ΔTm in the assay on DNA [1] and in the assay with DNA [2] was 0.7 °C throughout.

`COc1cc2c(cc1OCCCOc1cc3c(cc1OC)C(=O)N1C[C@H](F)C[C@H]1C=N3)N=C[C@@H]1C[C@@H](F)CN1C2=O`: the ΔTm is 5.2 °C in the assay on DNA [1] and 6.2 °C in the assay with DNA [2].

As for `COc1cc2c(cc1OCCCOc1cc3c(cc1OC)C(=O)N1CCC[C@H]1C=N3)N=C[C@@H]1CCCN1C2=O`, the ΔTm with DNA [1] was 15.1 °C. With `COc1cc2c(cc1OCCCCCOc1cc3c(cc1OC)C(=O)N1C[C@H](F)C[C@H]1C=N3)N=C[C@@H]1C[C@@H](F)CN1C2=O`, the figures for the ΔTm with DNA [1] and in the assay with DNA [2] were 16.9 °C and 18.8 °C, respectively. With `COc1cc2c(cc1O)N=C[C@@H]1C[C@@H](F)CN1C2=O`, the ΔTm came out at 2.1 °C in the assay with DNA [1] and 2.3 °C with DNA [2].
